From ChEMBL document CHEMBL2375359, “Synthesis and antibacterial evaluation of novel pleuromutilin derivatives” (2013)
Values after ≈ are worked out from the molar mass of the structure shown.

Tests used:
Assay type in all cases: functional
Streptococcus agalactiae [1] = assay: Antibacterial activity against Streptococcus agalactiae after 48 hrs by agar dilution method
In short: (§1)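 Agar dilution per NCCLS on clinical isolates. 2-fold serial dilutions of compound (2 mL) mixed into 18 mL hot Mueller-Hinton agar. Inoculum from blood slants, adjusted to approx. 10⁵–10⁶ cfu/mL in sterile 0.90% NaCl, then spotted onto the plates. Incubated 36.5 °C, 48 h. MIC is the lowest concentration giving complete growth inhibition. Run in triplicate at pH 7.40.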

[2] = tested on: Staphylococcus epidermidis; assay: Antibacterial activity against methicillin-resistant Staphylococcus epidermidis after 48 hrs by agar dilution method
In short: (§2)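 Agar dilution per NCCLS: 2-fold serial dilutions incorporated into hot Mueller-Hinton agar. Clinical isolates grown from blood slants, suspended in sterile 0.90% NaCl to about 10⁵–10⁶ cfu/mL, spotted onto plates. Incubation 36.5 °C, 48 h. MIC taken as the lowest concentration giving complete growth inhibition. Run in triplicate at pH 7.40.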

Staphylococcus aureus [3] = assay: Antibacterial activity against methicillin-resistant Staphylococcus aureus at 80 ug/ml after 24 hrs by Oxford cup assay; details: read-out: IZ
In short: (§3)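 Oxford cup diffusion: clinical isolate inoculum in 0.9% saline set by McFarland standard, spread evenly on nutrient agar. Cups placed equidistant on the surface and filled with compound solutions prepared as for the agar dilution test, at several concentrations. Inhibition zone measured after 24 h at 37 °C.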

[4] = tested on: Staphylococcus epidermidis; assay: Antibacterial activity against methicillin-resistant Staphylococcus epidermidis at 160 ug/ml after 24 hrs by Oxford cup assay; details: read-out: IZ; in short: as §3
Streptococcus agalactiae [5] = assay: Antibacterial activity against Streptococcus agalactiae at 80 ug/ml after 24 hrs by Oxford cup assay; details: read-out: IZ
In short: (§4)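 Oxford cup diffusion with clinical isolates. Inoculum made in 0.9% saline to a McFarland standard and spread evenly on nutrient agar. Compound solutions, prepared as for the agar dilution test, were added at the stated concentration to Oxford cups set equidistant on the agar surface. Inhibition zones were measured after 24 h at 37 °C.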

Streptococcus agalactiae [6] = assay: Antibacterial activity against Streptococcus agalactiae at 320 ug/ml after 24 hrs by Oxford cup assay; details: read-out: IZ; in short: as §4
Escherichia coli [7] = assay: Antibacterial activity against Escherichia coli at 160 ug/ml after 24 hrs by Oxford cup assay; details: read-out: IZ; in short: as §4
Staphylococcus aureus [8] = assay: Antibacterial activity against methicillin-resistant Staphylococcus aureus after 48 hrs by agar dilution method; in short: as §2
Staphylococcus aureus [9] = assay: Antibacterial activity against methicillin-resistant Staphylococcus aureus at 320 ug/ml after 24 hrs by Oxford cup assay; details: read-out: IZ; in short: as §3
Escherichia coli [10] = assay: Antibacterial activity against Escherichia coli after 48 hrs by agar dilution method; in short: as §1
Staphylococcus aureus [11] = assay: Antibacterial activity against methicillin-resistant Staphylococcus aureus at 160 ug/ml after 24 hrs by Oxford cup assay; details: read-out: IZ; in short: as §3
Escherichia coli [12] = assay: Antibacterial activity against Escherichia coli at 80 ug/ml after 24 hrs by Oxford cup assay; details: read-out: IZ; in short: as §4
Escherichia coli [13] = assay: Antibacterial activity against Escherichia coli at 320 ug/ml after 24 hrs by Oxford cup assay; details: read-out: IZ; in short: as §4
[14] = tested on: Staphylococcus epidermidis; assay: Antibacterial activity against methicillin-resistant Staphylococcus epidermidis at 320 ug/ml after 24 hrs by Oxford cup assay; details: read-out: IZ; in short: as §3
[15] = tested on: Staphylococcus epidermidis; assay: Antibacterial activity against methicillin-resistant Staphylococcus epidermidis at 80 ug/ml after 24 hrs by Oxford cup assay; details: read-out: IZ; in short: as §3
Streptococcus agalactiae [16] = assay: Antibacterial activity against Streptococcus agalactiae at 160 ug/ml after 24 hrs by Oxford cup assay; details: read-out: IZ; in short: as §4

Structure (SMILES)	MIC (Streptococcus agalactiae [1])	MIC [2]	zone of inhibition at 80 µg/mL (Staphylococcus aureus [3])	zone of inhibition at 160 µg/mL [4]	zone of inhibition at 80 µg/mL (Streptococcus agalactiae [5])	zone of inhibition at 320 µg/mL (Streptococcus agalactiae [6])	zone of inhibition at 160 µg/mL (Escherichia coli [7])	MIC (Staphylococcus aureus [8])	zone of inhibition at 320 µg/mL (Staphylococcus aureus [9])	MIC (Escherichia coli [10])	zone of inhibition at 160 µg/mL (Staphylococcus aureus [11])	zone of inhibition at 80 µg/mL (Escherichia coli [12])	zone of inhibition at 320 µg/mL (Escherichia coli [13])	zone of inhibition at 320 µg/mL [14]	zone of inhibition at 80 µg/mL [15]	zone of inhibition at 160 µg/mL (Streptococcus agalactiae [16])
C=C[C@]1(C)C[C@@H](OC(=O)CSC(C)(C)CNC(=O)c2ccccc2Cl)[C@]2(C)[C@H](C)CC[C@]3(CCC(=O)[C@H]32)[C@@H](C)[C@@H]1O	8 µg/mL (≈ 13.2 µM)	1 µg/mL (≈ 1.65 µM)	14.1 mm	12.2 mm	10.6 mm	10.8 mm	11.9 mm	0.5 µg/mL (≈ 0.827 µM)	14.2 mm	4 µg/mL (≈ 6.62 µM)	12.2 mm	11.3 mm	14.5 mm	13.4 mm	11.4 mm	11.2 mm
C=C[C@]1(C)C[C@@H](OC(=O)CSC(C)(C)CNC(=O)c2cccc(Cl)c2)[C@]2(C)[C@H](C)CC[C@]3(CCC(=O)[C@H]32)[C@@H](C)[C@@H]1O	32 µg/mL (≈ 53 µM)	16 µg/mL (≈ 26.5 µM)	11.9 mm	10.6 mm	10.4 mm	12.2 mm	10.7 mm	8 µg/mL (≈ 13.2 µM)	13.5 mm	8 µg/mL (≈ 13.2 µM)	13.1 mm	11.9 mm	15.7 mm	11.9 mm	9.45 mm	13.9 mm
C=C[C@]1(C)C[C@@H](OC(=O)CSC(C)(C)CNC(=O)c2ccc(Cl)cc2)[C@]2(C)[C@H](C)CC[C@]3(CCC(=O)[C@H]32)[C@@H](C)[C@@H]1O	4 µg/mL (≈ 6.62 µM)	0.5 µg/mL (≈ 0.827 µM)	11.8 mm	12.7 mm	10.8 mm	14 mm	12.9 mm	1 µg/mL (≈ 1.65 µM)	14.6 mm	2 µg/mL (≈ 3.31 µM)	13.8 mm	11.8 mm	12.6 mm	12.4 mm	8.72 mm	12.1 mm
C=C[C@]1(C)C[C@@H](OC(=O)CSC(C)(C)CNC(=O)c2ccccc2C)[C@]2(C)[C@H](C)CC[C@]3(CCC(=O)[C@H]32)[C@@H](C)[C@@H]1O	0.5 µg/mL (≈ 0.856 µM)	16 µg/mL (≈ 27.4 µM)	10.3 mm	12.9 mm	10 mm	12.4 mm	13.7 mm	0.25 µg/mL (≈ 0.428 µM)	12.3 mm	2 µg/mL (≈ 3.43 µM)	11.8 mm	12.1 mm	15 mm	13.8 mm	10.7 mm	10.9 mm
C=C[C@]1(C)C[C@@H](OC(=O)CSC(C)(C)CNC(=O)c2cccc(C)c2)[C@]2(C)[C@H](C)CC[C@]3(CCC(=O)[C@H]32)[C@@H](C)[C@@H]1O	2 µg/mL (≈ 3.43 µM)	16 µg/mL (≈ 27.4 µM)	11.2 mm	10.8 mm	13 mm	13.6 mm	13.7 mm	1 µg/mL (≈ 1.71 µM)	13.1 mm	8 µg/mL (≈ 13.7 µM)	13.2 mm	11.3 mm	15.5 mm	12.4 mm	9.9 mm	13 mm
C=C[C@]1(C)C[C@@H](OC(=O)CSC(C)(C)CNC(=O)c2ccc(C)cc2)[C@]2(C)[C@H](C)CC[C@]3(CCC(=O)[C@H]32)[C@@H](C)[C@@H]1O	0.5 µg/mL (≈ 0.856 µM)	16 µg/mL (≈ 27.4 µM)	10.4 mm	10.3 mm	9.82 mm	12.3 mm	15.1 mm	0.25 µg/mL (≈ 0.428 µM)	12.6 mm	4 µg/mL (≈ 6.85 µM)	11.5 mm	9.8 mm	16.6 mm	12.1 mm	10.9 mm	10.9 mm
C=C[C@]1(C)C[C@@H](OC(=O)CSC(C)(C)CNC(=O)c2ccccc2OC)[C@]2(C)[C@H](C)CC[C@]3(CCC(=O)[C@H]32)[C@@H](C)[C@@H]1O	2 µg/mL (≈ 3.33 µM)	8 µg/mL (≈ 13.3 µM)	9.5 mm	12.5 mm	11.8 mm	13.7 mm	15.5 mm	0.25 µg/mL (≈ 0.417 µM)	12.4 mm	4 µg/mL (≈ 6.67 µM)	12.1 mm	12.4 mm	17.4 mm	13.5 mm	10.8 mm	13 mm
C=C[C@]1(C)C[C@@H](OC(=O)CSC(C)(C)CNC(=O)c2cccc(OC)c2)[C@]2(C)[C@H](C)CC[C@]3(CCC(=O)[C@H]32)[C@@H](C)[C@@H]1O	4 µg/mL (≈ 6.67 µM)	32 µg/mL (≈ 53.3 µM)	11.8 mm	11.7 mm	12.6 mm	13.4 mm	13.3 mm	2 µg/mL (≈ 3.33 µM)	12.8 mm	8 µg/mL (≈ 13.3 µM)	13 mm	12.2 mm	14.3 mm	12.5 mm	11.4 mm	12.4 mm
C=C[C@]1(C)C[C@@H](OC(=O)CSC(C)(C)CNC(=O)c2ccc(OC)cc2)[C@]2(C)[C@H](C)CC[C@]3(CCC(=O)[C@H]32)[C@@H](C)[C@@H]1O	0.5 µg/mL (≈ 0.834 µM)	2 µg/mL (≈ 3.33 µM)	15.3 mm	15.2 mm	16 mm	16.6 mm	17.1 mm	0.25 µg/mL (≈ 0.417 µM)	19.7 mm	1 µg/mL (≈ 1.67 µM)	18.4 mm	15.7 mm	18.5 mm	18.3 mm	14.4 mm	15.9 mm
